Experiments:
Format in all cases: functional
OVCAR-4 = assay: Antiproliferative activity against human OVCAR-4 cells assessed as cell growth inhibition at 10 uM incubated for 48 hrs by sulforhodamine B assay relative to control
How it was run: (§1)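 NCI-60 single-dose screen at 10^-5 M. Cells grown in RPMI 1640 with 5% FBS and 2 mM L-glutamine, plated at 5,000–40,000 cells/well, and preincubated 24 h. Drug (DMSO stock) added and incubated 48 h at 37 °C, 5% CO2. Adherent cells fixed with cold TCA, stained with 0.4% SRB in 1% acetic acid, dye solubilized in 10 mM trizma base, A515 read. Percent growth taken against time-zero and untreated control.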

IGROV-1 = assay: Antiproliferative activity against human IGROV-1 cells assessed as cell growth inhibition at 10 uM incubated for 48 hrs by sulforhodamine B assay relative to control; how it was run: as §1
SF-268 = assay: Antiproliferative activity against human SF-268 cells assessed as cell growth inhibition at 10 uM incubated for 48 hrs by sulforhodamine B assay relative to control; how it was run: as §1
M14 = assay: Antiproliferative activity against human M14 cells assessed as cell growth inhibition at 10 uM incubated for 48 hrs by sulforhodamine B assay relative to control; how it was run: as §1
SK-MEL-28 = assay: Antiproliferative activity against human SK-MEL-28 cells assessed as cell growth inhibition at 10 uM incubated for 48 hrs by sulforhodamine B assay relative to control; how it was run: as §1
HT-29 = assay: Antiproliferative activity against human HT-29 cells assessed as cell growth inhibition at 10 uM incubated for 48 hrs by sulforhodamine B assay relative to control; how it was run: as §1
HOP-62 = assay: Antiproliferative activity against human HOP-62 cells assessed as cell growth inhibition at 10 uM incubated for 48 hrs by sulforhodamine B assay relative to control
How it was run: (§2)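 NCI-60 one-dose prescreen at 10^-5 M. Cells grown in RPMI 1640 with 5% FBS and 2 mM glutamine, preincubated 24 h, then exposed 48 h at 37 °C. Adherent lines TCA-fixed, SRB-stained, A515 read. Growth percent relative to time-zero and control; negative values mean cell kill.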

NCI-H23 = assay: Antiproliferative activity against human NCI-H23 cells assessed as cell growth inhibition at 10 uM incubated for 48 hrs by sulforhodamine B assay relative to control; how it was run: as §1
MCF7 = assay: Antiproliferative activity against human MCF7 cells assessed as cell growth inhibition at 10 uM incubated for 48 hrs by sulforhodamine B assay relative to control; how it was run: as §1
NCI-H460 = assay: Antiproliferative activity against human NCI-H460 cells assessed as cell growth inhibition at 10 uM incubated for 48 hrs by sulforhodamine B assay relative to control; how it was run: as §1
MDA-MB-435 = assay: Antiproliferative activity against human MDA-MB-435 cells assessed as cell growth inhibition at 10 uM incubated for 48 hrs by sulforhodamine B assay relative to control; how it was run: as §1
OVCAR-3 = assay: Antiproliferative activity against human OVCAR-3 cells assessed as cell growth inhibition at 10 uM incubated for 48 hrs by sulforhodamine B assay relative to control; how it was run: as §1
RPMI-8226 = assay: Antiproliferative activity against human RPMI-8226 cells assessed as cell growth inhibition at 10 uM incubated for 48 hrs by sulforhodamine B assay relative to control; how it was run: as §1
SF-539 = assay: Antiproliferative activity against human SF-539 cells assessed as cell growth inhibition at 10 uM incubated for 48 hrs by sulforhodamine B assay relative to control; how it was run: as §1
PC-3 = assay: Antiproliferative activity against human PC-3 cells assessed as cell growth inhibition at 10 uM incubated for 48 hrs by sulforhodamine B assay relative to control; how it was run: as §1
SK-MEL-5 = assay: Antiproliferative activity against human SK-MEL-5 cells assessed as cell growth inhibition at 10 uM incubated for 48 hrs by sulforhodamine B assay relative to control; how it was run: as §1
CAKI-1 = assay: Antiproliferative activity against human CAKI-1 cells assessed as cell growth inhibition at 10 uM incubated for 48 hrs by sulforhodamine B assay relative to control
How it was run: (§3)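 Single-dose NCI-60 prescreen at 10^-5 M. Cells in RPMI 1640 with 5% FBS and 2 mM L-glutamine, seeded 5,000–40,000 cells/well with 24 h preincubation, then drug exposure for 48 h at 37 °C under 5% CO2. Growth read by SRB staining of TCA-fixed cells at 515 nm against time-zero and untreated controls. Negative growth values denote cell kill.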

SF-295 = assay: Antiproliferative activity against human SF-295 cells assessed as cell growth inhibition at 10 uM incubated for 48 hrs by sulforhodamine B assay relative to control; how it was run: as §1
TK-10 = assay: Antiproliferative activity against human TK-10 cells assessed as cell growth inhibition at 10 uM incubated for 48 hrs by sulforhodamine B assay relative to control; how it was run: as §1
DU-145 = assay: Antiproliferative activity against human DU-145 cells assessed as cell growth inhibition at 10 uM incubated for 48 hrs by sulforhodamine B assay relative to control; how it was run: as §2
BT-549 = assay: Antiproliferative activity against human BT-549 cells assessed as cell growth inhibition at 10 uM incubated for 48 hrs by sulforhodamine B assay relative to control; how it was run: as §3
NCI-H322M = assay: Antiproliferative activity against human NCI-H322M cells assessed as cell growth inhibition at 10 uM incubated for 48 hrs by sulforhodamine B assay relative to control; how it was run: as §1
SK-OV-3 = assay: Antiproliferative activity against human SK-OV-3 cells assessed as cell growth inhibition at 10 uM incubated for 48 hrs by sulforhodamine B assay relative to control; how it was run: as §1
T47D = assay: Antiproliferative activity against human T47D cells assessed as cell growth inhibition at 10 uM incubated for 48 hrs by sulforhodamine B assay relative to control; how it was run: as §1
K562 = assay: Antiproliferative activity against human K562 cells assessed as cell growth inhibition at 10 uM incubated for 48 hrs by sulforhodamine B assay relative to control; how it was run: as §1
A549 = assay: Antiproliferative activity against human A549 cells assessed as cell growth inhibition at 10 uM incubated for 48 hrs by sulforhodamine B assay relative to control; how it was run: as §3

| SMILES | inhibition at 10 µM (OVCAR-4) | inhibition at 10 µM (IGROV-1) | inhibition at 10 µM (SF-268) | inhibition at 10 µM (M14) | inhibition at 10 µM (HT-29) | inhibition at 10 µM (HOP-62) | inhibition at 10 µM (NCI-H23) | inhibition at 10 µM (MCF7) | inhibition at 10 µM (NCI-H460) | inhibition at 10 µM (OVCAR-3) | inhibition at 10 µM (RPMI-8226) | inhibition at 10 µM (SF-539) | inhibition at 10 µM (PC-3) | inhibition at 10 µM (SK-MEL-5) | inhibition at 10 µM (SF-295) | inhibition at 10 µM (DU-145) | inhibition at 10 µM (BT-549) | inhibition at 10 µM (NCI-H322M) | inhibition at 10 µM (T47D) | inhibition at 10 µM (A549) | further results |
| --- | --- | --- | --- | --- | --- | --- | --- | --- | --- | --- | --- | --- | --- | --- | --- | --- | --- | --- | --- | --- | --- |
| O=Cc1ccc(-c2cn3ccnc3c(-c3ccc4ncn(C5CCCCC5)c4c3)n2)cc1 | 16.9% | 21.3% | 27.1% | 23% | 17.5% | 23.8% | 54.5% | 47.8% | 37.8% | 23.7% | 82.5% | 31.5% | 19% | 56.5% | 23.1% | 24.3% | 33.8% | 11.2% | 98% |  | inhibition at 10 µM (SK-MEL-28): 7.54%; inhibition at 10 µM (MDA-MB-435): 13%; inhibition at 10 µM (CAKI-1): 36.5%; inhibition at 10 µM (TK-10): 0.75%; inhibition at 10 µM (SK-OV-3): 5.11% |
| Fc1ccc(-c2cn3ccnc3c(-c3ccc4ncn(C5CCCCC5)c4c3)n2)cc1 | 5.73% |  | 10.7% | 2.98% |  |  | 2.36% | 9.17% | 6.12% | 7.88% | 50.1% | 17.3% | 53.6% | 7.36% | 7.93% | 1.17% | 20.3% | 0.01% | 33.3% | 12.8% | inhibition at 10 µM (K562): 24.7%; inhibition at 10 µM (SK-MEL-28): 2.67%; inhibition at 10 µM (MDA-MB-435): 1.78% |
| COc1ccccc1-c1cn2ccnc2c(-c2ccc3ncn(C4CCCCC4)c3c2)n1 | 13.2% |  | 8.04% | 1.12% | 11.1% |  | 2.79% | 8.4% | 9.62% | 6.57% | 35.9% | 8.07% | 43.1% | 8.94% | 9.76% |  |  |  | 36.6% | 13.9% | inhibition at 10 µM (K562): 22.6%; inhibition at 10 µM (SK-OV-3): 10.6% |
| Brc1cn2ccnc2c(-c2ccc3ncn(C4CCCCC4)c3c2)n1 | 9.15% | 6.6% | 17.1% |  | 5.21% | 21.7% | 10.2% | 47.6% |  | 15.8% | 14.9% | 10% | 17.2% | 13.4% |  | 6.2% | 5.16% | 18.1% | 49.7% | 9.36% | inhibition at 10 µM (K562): 18%; inhibition at 10 µM (TK-10): 5.55% |
| O=Cc1ccc(-c2cn3ccnc3c(-c3ccc4ncn(Cc5ccccc5)c4c3)n2)cc1 | 16.9% | 21.3% | 27.1% | 23% | 17.5% | 23.8% | 54.5% | 47.8% | 37.8% | 23.7% | 82.5% | 31.5% | 19% | 56.5% | 23.1% | 24.3% | 33.8% | 11.2% | 98% |  | inhibition at 10 µM (SK-MEL-28): 7.54%; inhibition at 10 µM (MDA-MB-435): 13%; inhibition at 10 µM (CAKI-1): 36.5%; inhibition at 10 µM (TK-10): 0.75%; inhibition at 10 µM (SK-OV-3): 5.11% |
| Fc1ccccc1-c1cn2ccnc2c(-c2ccc3ncn(C4CCCCC4)c3c2)n1 | 4.51% |  | 6.04% | 2.92% | 7.26% |  | 4.16% | 11.2% | 8.1% | 0.17% | 42.4% | 4.51% | 32.6% | 6.5% | 10.4% | 0.96% | 4.08% |  | 77.2% | 9.1% | inhibition at 10 µM (K562): 22.8% |
| c1ccc(Cn2cnc3ccc(-c4nc(-c5cccc6ccccc56)cn5ccnc45)cc32)cc1 | 7.88% | 11.3% | 10.3% | 4.41% | 18.6% | 14% | 10.4% | 29.2% | 3.8% | 1.44% | 26.9% | 4.22% | 31.4% | 9.69% | 8.22% |  |  | 1.34% | 73.8% | 7.31% | inhibition at 10 µM (CAKI-1): 27.1% |
